From ChEMBL document CHEMBL1148008, “Antimicrobial and cytotoxic activity of agelasine and agelasimine analogs” (Bioorg Med Chem, 2007)
pIC50: −log10 of the molar value. Values after ≈ are worked out from the molar mass of the structure shown.

Tested on: Mycobacterium tuberculosis
Experiment: Antimicrobial activity against Mycobacterium tuberculosis at 6.25 ug/mL after 20 hrs by broth microdilution method
Format: functional
Conditions: not given

| Structure (SMILES) | inhibition at 6.25 µg/mL |
| --- | --- |
| CO/N=c1\[nH]cnc2c1[n+](C/C=C(\C)CC/C=C(/C)CCC=C(C)C)cn2C | 98% |
| CC(C)=CCC/C(C)=C\CC/C(C)=C/C[n+]1cn(C)c2nc[nH]/c(=N\OCc3ccccc3)c21 | 99% |
| CC(C)=CCC/C(C)=C/CC/C(C)=C/CC/C(C)=C/Cn1cnc2ncnc(N)c21 | 99% |

Tested on: Mycobacterium tuberculosis
Experiment: Antimicrobial activity against Mycobacterium tuberculosis after 20 hrs by broth microdilution method
Format: functional
Conditions: not given

| Structure (SMILES) | MIC |
| --- | --- |
| CO/N=c1\[nH]cnc2c1[n+](C/C=C(\C)CC/C=C(/C)CCC=C(C)C)cn2C | 3.13 µg/mL |
| CC(C)=CCC/C(C)=C\CC/C(C)=C/C[n+]1cn(C)c2nc[nH]/c(=N\OCc3ccccc3)c21 | 3.13 µg/mL |
| CC(C)=CCC/C(C)=C/CC/C(C)=C/CC/C(C)=C/Cn1cnc2ncnc(N)c21 | 1.56 µg/mL (≈ 3.83 µM) |

Tested on: Staphylococcus aureus
Experiment: Antibacterial activity against Staphylococcus aureus ATCC 25923 after 20 hrs by broth microdilution method
Format: functional
Conditions: ATCC 25923, 20 h
In short: (§1)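 Strains grown 24 h at 35 °C on tryptone-soya agar. Colonies suspended in saline to 0.5 McFarland, then diluted 1:10 in Mueller-Hinton broth (~10⁷ CFU/mL). Inoculum added to twofold dilutions in broth (final 0.125–32 µg/mL) in triplicate. Incubated aerobically at 35 °C for 20 h. MIC is the lowest concentration giving complete growth inhibition. Repeated at least once; gentamycin/streptomycin served as QC.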

| Structure (SMILES) | MIC |
| --- | --- |
| CO/N=c1\[nH]cnc2c1[n+](C/C=C(\C)CC/C=C(\C)CC/C=C(\C)CCC=C(C)C)cn2C | 4 µg/mL |
| CC(C)=CCC/C(C)=C/CC/C(C)=C/CC/C(C)=C/C[n+]1cn(C)c2ncnc(N)c21 | 32 µg/mL |
| CO/N=c1\[nH]cnc2c1[n+](C/C=C(\C)CC/C=C(/C)CCC=C(C)C)cn2C | 6 µg/mL |
| CC(C)=CCC/C(C)=C\CC/C(C)=C/C[n+]1cn(C)c2nc[nH]/c(=N\OCc3ccccc3)c21 | 8 µg/mL |
| CC(C)=CCC/C(C)=C/CC/C(C)=C/CC/C(C)=C/Cn1cnc2ncnc(N)c21 | > 32 µg/mL |

Tested on: Escherichia coli
Experiment: Antibacterial activity against Escherichia coli ATCC 25922 after 20 hrs by broth microdilution method
Format: functional
Conditions: ATCC 25922, 20 h
In short: as §1

| Structure (SMILES) | MIC |
| --- | --- |
| CO/N=c1\[nH]cnc2c1[n+](C/C=C(\C)CC/C=C(\C)CC/C=C(\C)CCC=C(C)C)cn2C | 16 µg/mL |
| CC(C)=CCC/C(C)=C/CC/C(C)=C/CC/C(C)=C/C[n+]1cn(C)c2ncnc(N)c21 | > 32 µg/mL |
| CO/N=c1\[nH]cnc2c1[n+](C/C=C(\C)CC/C=C(/C)CCC=C(C)C)cn2C | 16 µg/mL |
| CC(C)=CCC/C(C)=C\CC/C(C)=C/C[n+]1cn(C)c2nc[nH]/c(=N\OCc3ccccc3)c21 | 12 µg/mL |
| CC(C)=CCC/C(C)=C/CC/C(C)=C/CC/C(C)=C/Cn1cnc2ncnc(N)c21 | > 32 µg/mL |

Tested on: Bacteroides fragilis
Experiment: Antibacterial activity against Bacteroides fragilis after 20 hrs by broth microdilution method
Format: functional
Conditions: not given

| Structure (SMILES) | MIC |
| --- | --- |
| CO/N=c1\[nH]cnc2c1[n+](C/C=C(\C)CC/C=C(\C)CC/C=C(\C)CCC=C(C)C)cn2C | 8 µg/mL |
| Cc1ncc([N+](=O)[O-])n1CCO [METRONIDAZOLE] | 0.5 µg/mL (≈ 2.92 µM) |
| CO/N=c1\[nH]cnc2c1[n+](C/C=C(\C)CC/C=C(/C)CCC=C(C)C)cn2C | 32 µg/mL |
| CC(C)=CCC/C(C)=C\CC/C(C)=C/C[n+]1cn(C)c2nc[nH]/c(=N\OCc3ccccc3)c21 | 4 µg/mL |

Tested on: Bacteroides thetaiotaomicron
Experiment: Antibacterial activity against Bacteroides thetaiotaomicron after 20 hrs by broth microdilution method
Format: functional
Conditions: not given

| Structure (SMILES) | MIC |
| --- | --- |
| CO/N=c1\[nH]cnc2c1[n+](C/C=C(\C)CC/C=C(\C)CC/C=C(\C)CCC=C(C)C)cn2C | 8 µg/mL |
| Cc1ncc([N+](=O)[O-])n1CCO [METRONIDAZOLE] | 1 µg/mL (≈ 5.84 µM) |
| CO/N=c1\[nH]cnc2c1[n+](C/C=C(\C)CC/C=C(/C)CCC=C(C)C)cn2C | 16 µg/mL |
| CC(C)=CCC/C(C)=C\CC/C(C)=C/C[n+]1cn(C)c2nc[nH]/c(=N\OCc3ccccc3)c21 | 4 µg/mL |

Tested on: U-937/GTB
Experiment: Cytotoxicity against U937 GTB cells
Format: functional, cell-based
Conditions: Homo sapiens
In short: (§2)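 Fluorometric microculture cytotoxicity assay (FMCA) read-out; IC50 values reported.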

| Structure (SMILES) | pIC50 |
| --- | --- |
| CO/N=c1\[nH]cnc2c1[n+](C/C=C(\C)CC/C=C(\C)CC/C=C(\C)CCC=C(C)C)cn2C | 5.85 |
| CC(C)=CCC/C(C)=C/CC/C(C)=C/CC/C(C)=C/C[n+]1cn(C)c2ncnc(N)c21 | 5.50 |
| CO/N=c1\[nH]cnc2c1[n+](C/C=C(\C)CC/C=C(/C)CCC=C(C)C)cn2C | 5.85 |
| CC(C)=CCC/C(C)=C\CC/C(C)=C/C[n+]1cn(C)c2nc[nH]/c(=N\OCc3ccccc3)c21 | 5.12 |
| CC(C)=CCC/C(C)=C/CC/C(C)=C/CC/C(C)=C/Cn1cnc2ncnc(N)c21 | 5.44 |

Tested on: not listed separately
Experiment: Cytotoxicity against RPMI 8226/s cells
Format: functional, cell-based
Conditions: Homo sapiens, RPMI8226/S
In short: as §2

| Structure (SMILES) | pIC50 |
| --- | --- |
| CO/N=c1\[nH]cnc2c1[n+](C/C=C(\C)CC/C=C(\C)CC/C=C(\C)CCC=C(C)C)cn2C | 5.95 |
| CC(C)=CCC/C(C)=C/CC/C(C)=C/CC/C(C)=C/C[n+]1cn(C)c2ncnc(N)c21 | 5.55 |
| CO/N=c1\[nH]cnc2c1[n+](C/C=C(\C)CC/C=C(/C)CCC=C(C)C)cn2C | 6.13 |
| CC(C)=CCC/C(C)=C\CC/C(C)=C/C[n+]1cn(C)c2nc[nH]/c(=N\OCc3ccccc3)c21 | 5.17 |
| CC(C)=CCC/C(C)=C/CC/C(C)=C/CC/C(C)=C/Cn1cnc2ncnc(N)c21 | 5.56 |

Tested on: not listed separately
Experiment: Cytotoxicity against CEM/s cells
Format: functional, cell-based
Conditions: Homo sapiens
In short: as §2

| Structure (SMILES) | pIC50 |
| --- | --- |
| CO/N=c1\[nH]cnc2c1[n+](C/C=C(\C)CC/C=C(\C)CC/C=C(\C)CCC=C(C)C)cn2C | 5.72 |
| CC(C)=CCC/C(C)=C/CC/C(C)=C/CC/C(C)=C/C[n+]1cn(C)c2ncnc(N)c21 | 5.51 |
| CO/N=c1\[nH]cnc2c1[n+](C/C=C(\C)CC/C=C(/C)CCC=C(C)C)cn2C | 5.91 |
| CC(C)=CCC/C(C)=C\CC/C(C)=C/C[n+]1cn(C)c2nc[nH]/c(=N\OCc3ccccc3)c21 | 5.00 |
| CC(C)=CCC/C(C)=C/CC/C(C)=C/CC/C(C)=C/Cn1cnc2ncnc(N)c21 | 5.54 |

Tested on: ACHN
Experiment: Cytotoxicity against ACHN cells
Format: functional, cell-based
Conditions: Homo sapiens
In short: as §2

| Structure (SMILES) | pIC50 |
| --- | --- |
| CO/N=c1\[nH]cnc2c1[n+](C/C=C(\C)CC/C=C(\C)CC/C=C(\C)CCC=C(C)C)cn2C | 5.13 |
| CC(C)=CCC/C(C)=C/CC/C(C)=C/CC/C(C)=C/C[n+]1cn(C)c2ncnc(N)c21 | 4.69 |
| CO/N=c1\[nH]cnc2c1[n+](C/C=C(\C)CC/C=C(/C)CCC=C(C)C)cn2C | 4.54 |
| CC(C)=CCC/C(C)=C\CC/C(C)=C/C[n+]1cn(C)c2nc[nH]/c(=N\OCc3ccccc3)c21 | 4.60 |
| CC(C)=CCC/C(C)=C/CC/C(C)=C/CC/C(C)=C/Cn1cnc2ncnc(N)c21 | 5.14 |

Tested on: Streptococcus pyogenes
Experiment: Antibacterial activity against Streptococcus pyogenes after 20 hrs by broth microdilution method
Format: functional
Conditions: not given

| Structure (SMILES) | MIC |
| --- | --- |
| CO/N=c1\[nH]cnc2c1[n+](C/C=C(\C)CC/C=C(\C)CC/C=C(\C)CCC=C(C)C)cn2C | 4 µg/mL |

Tested on: Enterococcus faecalis
Experiment: Antimicrobial activity against Enterococcus faecalis after 20 hrs by broth microdilution method
Format: functional
Conditions: not given

| Structure (SMILES) | MIC |
| --- | --- |
| CO/N=c1\[nH]cnc2c1[n+](C/C=C(\C)CC/C=C(\C)CC/C=C(\C)CCC=C(C)C)cn2C | 8 µg/mL |

Tested on: Pseudomonas aeruginosa
Experiment: Antibacterial activity against Pseudomonas aeruginosa after 20 hrs by broth microdilution method
Format: functional
Conditions: not given

| Structure (SMILES) | MIC |
| --- | --- |
| CO/N=c1\[nH]cnc2c1[n+](C/C=C(\C)CC/C=C(\C)CC/C=C(\C)CCC=C(C)C)cn2C | > 32 µg/mL |

Tested on: Pichia kudriavzevii
Experiment: Antifungal activity against Candida krusei ATCC 6258
Format: functional
Conditions: not given

| Structure (SMILES) | MIC |
| --- | --- |
| CO/N=c1\[nH]cnc2c1[n+](C/C=C(\C)CC/C=C(\C)CC/C=C(\C)CCC=C(C)C)cn2C | 2 µg/mL |
| CC(C)=CCC/C(C)=C/CC/C(C)=C/CC/C(C)=C/C[n+]1cn(C)c2ncnc(N)c21 | > 16 µg/mL |
| CC(C)=CCC/C(C)=C/CC/C(C)=C/CC/C(C)=C/Cn1cnc2ncnc(N)c21 | > 16 µg/mL |
